Shown are actives, neighbours in structure and some others; about 4.8% of the full set was active somewhere.
PAFAH1B3 FP inh: PAFAH1B3 enzyme inhibitors, primary screen, biochemical, fluorescence polarization, human | inhibition, % at 3.39 µM | recombinant PAFAH1B3, FP-rhodamine probe | 340,000 tested, 0.28% active | Platelet-activating factor acetylhydrolase IB subunit alpha1 (Homo sapiens), Q15102;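 active = inhibition above the screen-wide average of all tested compounds plus 3 SD, cut at about 25% in these data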;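 note: 0% = enzyme with DMSO only and 100% = wells lacking PAFAH1B3 protein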
pPAFAH FP inh: pPAFAH enzyme inhibitors, primary screen, biochemical, fluorescence polarization, human; Platelet-activating factor acetylhydrolase (Homo sapiens), Q13093; recombinant pPAFAH, FP-rhodamine probe fluorescence polarization; inhibition, % at 3.39 µM; 330,000 tested, 1.5% active;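 active = inhibition above the mean inhibition across the screen plus 3 SD, cut at about 25% in these data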;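 note: inhibitors block binding of the rhodamine activity-based probe so polarization drops; 0% = enzyme with DMSO and 100% = wells lacking pPAFAH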
Target sequence (Q13093 whole entry, looked up): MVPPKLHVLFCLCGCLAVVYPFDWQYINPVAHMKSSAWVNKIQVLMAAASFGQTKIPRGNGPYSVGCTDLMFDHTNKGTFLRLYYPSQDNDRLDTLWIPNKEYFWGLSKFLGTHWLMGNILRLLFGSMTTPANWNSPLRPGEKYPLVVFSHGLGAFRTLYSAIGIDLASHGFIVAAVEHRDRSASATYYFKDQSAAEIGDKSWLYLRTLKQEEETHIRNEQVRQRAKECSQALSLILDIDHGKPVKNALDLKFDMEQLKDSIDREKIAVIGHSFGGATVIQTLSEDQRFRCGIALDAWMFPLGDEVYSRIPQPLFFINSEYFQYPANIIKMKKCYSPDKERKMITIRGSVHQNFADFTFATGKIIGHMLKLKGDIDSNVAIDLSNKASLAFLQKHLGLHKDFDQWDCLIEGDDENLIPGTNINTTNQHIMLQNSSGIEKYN
NR3A LBD binder: binders of NR3A ligand-binding domain, primary screen, biophysical, differential scanning fluorimetry, uHTS; Glutamate receptor ionotropic, NMDA 3A (GRIN3A) ligand-binding domain; NR3A LBD differential scanning fluorimetry, Tm shift; 0% = protein alone, 100% = glycine-bound protein; Tm shift relative to glycine control, % at 25 µM; 340,000 tested, 2.5% active;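 active = melting temperature shift of at least 10% of the positive control shift, at one fixed dose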
PAFAH2 FP inh: PAFAH2 enzyme inhibitors, primary screen, biochemical, fluorescence polarization, human; Platelet-activating factor acetylhydrolase 2, cytoplasmic (Homo sapiens), Q99487; recombinant PAFAH2, FP-rhodamine activity probe; inhibition, % at 3.39 µM; 340,000 tested, 0.99% active; AID 492956, 2010;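 active = inhibition above the mean over all tested compounds plus 3 SD, cut at about 30% in these data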;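 note: inhibitors block probe labeling of enzyme so polarization drops; 0% = enzyme with DMSO and 100% = wells lacking PAFAH2 protein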
UCH37 inh: inhibitors of human UCH37 deubiquitinase, primary screen, biochemical, Ub-AMC cleavage, fluorescence | inhibition, % (concentration not given with the values) | Ubiquitin carboxyl-terminal hydrolase isozyme L5 (Homo sapiens), Q9Y5K5 | AID 588478, 2011 | purified proteasome/UCH37 | 330,000 tested, 0.33% active;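 active = mean inhibition over replicate wells above about 20%, limit read from the data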;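 note: 0% = compound-free wells with enzyme and 100% = wells lacking proteasome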
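Material: Human UCH37 enzyme supplied as purified proteasome complex | Schedule: 30 min compound-proteasome preincubation then 25 min substrate reaction, room temperature | Detection: AMC fluorescence from Ub-AMC cleavage, excitation 355 nm, emission 460 nm | Benchmarks: Wells without proteasome as full block, compound-free enzyme plus substrate as uninhibited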
PAFAH1B2 inh: PAFAH1B2 enzyme inhibitors, primary screen, biochemical, fluorescence polarization, human | recombinant PAFAH1B2, FP-rhodamine activity probe | 340,000 tested, 1.2% active | inhibition, % at 3.39 µM | AID 492953, 2010;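 active = inhibition above the mean of all tested compounds plus 3 SD, cut at about 24% in these data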;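 note: 0% = enzyme with DMSO and 100% = wells lacking PAFAH1B2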
pPAFAH FP conf: pPAFAH (PLA2G7) enzyme inhibitors, confirmation, biochemical, fluorescence polarization, human; shares compounds with pPAFAH FP inh; inhibition, % at 3.39 µM; recombinant pPAFAH, FP-Rh probe fluorescence polarization; 2,300 tested, 72% active;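 active = mean inhibition of the triplicate above the hit cutoff set for the earlier primary screen, cut at about 25% in these data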;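 note: 0% = enzyme with DMSO and 100% = wells lacking pPAFAH enzyme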
An asterisk follows results filed as active; / = not tested or not shown.

SMILES	PAFAH1B3 FP inh	pPAFAH FP inh	NR3A LBD binder	PAFAH2 FP inh	UCH37 inh	PAFAH1B2 inh	pPAFAH FP conf
O=C(COc1ccc(Br)cc1)Nc1ccccc1N1CCCC1	-3	59*	-2	16	28*	15	8
Cc1ccc(NC(=O)c2cc3c(=O)oc4ccc(C)cc4c3s2)nc1	/	66*	/	/	-62	/	6
Cc1ccc(N=Nc2ccc(O)c3ncccc23)cc1	1	35*	-6	-12	2	5	23
COCC(=O)NN=Cc1ccc(Sc2nc3ccccc3s2)o1	/	/	/	/	6	/	/
CCc1c(C)sc(NC(=O)CC#N)c1C#N	8	35*	-3	20	0	9	15
CCN(Cc1ccccc1)S(=O)(=O)c1ccc2oc(C(=O)O)c(C)c2c1	-1	-3	0	-2	4	-1	/
CC(CCc1ccc2c(c1)OCO2)=N/N=C1/NC(=O)CC(C(=O)Nc2ccccc2)S1 (centres undefined)	/	/	/	/	7	/	/
O=C(N=Nc1c(O)[nH]c2ccccc12)c1ccccc1NS(=O)(=O)c1cccs1	3	9	-1	11	7	-4	/
COCCCNC(=O)c1c(N)n(N=Cc2ccccn2)c2nc3ccccc3nc12	/	/	/	/	-8	/	/
CCOC(=O)C1=C(C)N=C(N=CN(C)C)SC1c1ccccc1 (centres undefined)	/	/	/	/	7	/	/
O=C(NN=Cc1ccc(Cl)cc1)c1cc(-c2cccnc2)nc2ccccc12	/	/	/	/	2	/	/
ON=Cc1ccnc(SCc2ccc(Cl)cc2)n1	/	/	/	/	4	/	/
CC(O)c1cccc(NC(=O)CCC(=O)O)c1 (centres undefined)	12	0	-1	6	4	3	/
Cc1cc(C(=O)N/N=C2\CC(=O)CC(C)(C)C2)c(C)n1-c1ccc(F)cc1	1	41*	1	19	/	3	64*
Cc1ccc(NS(=O)(=O)c2ccc(NC(=O)CN(c3cc([N+](=O)[O-])ccc3C)S(C)(=O)=O)cc2)c(C)c1	-39	42*	13*	-62	3	-24	51*
CCCN(CCC)Cc1c(C(=O)NN=Cc2ccsc2)nnn1-c1nonc1N	/	/	/	/	2	/	/
COc1ccc(Cc2nc3ccccc3n2CC(=O)NN=Cc2ccc(C)cc2O)cc1OC	/	/	/	/	-2	/	/
Clc1cncc(Cl)c1NN=Cc1ccccc1	/	/	/	/	6	/	/
Cc1ccc(S(=O)(=O)N(C)Cc2ccc(C(=O)NN=C3CC(=O)CC(C)(C)C3)cc2)cc1	/	/	/	/	4	/	/
O=c1cc(-c2ccc(C3CCCCC3)cc2)[nH][nH]1	6	35*	-10	9	2	15	5
Cc1coc2c1C(=O)C(=O)c1c-2ccc2c1CCCC2(C)C	7	56*	-10	76*	7	27*	70*
COc1cc(C2C(C#N)=C(N)OC3=C2C(=O)CCC3)c([N+](=O)[O-])cc1OC (centres undefined)	27*	38*	2	26	0	12	11
O=C(c1cc(S(=O)(=O)N2CCOCC2)c(Cl)cc1Cl)N1CCCCC1CO (centres undefined)	0	47*	1	-5	1	0	3
COc1cc(C=NNC(=O)c2ccccn2)ccc1OC(=O)c1ccc(Br)cc1	/	/	/	/	-1	/	/
CC(CC(=O)Nc1ccc(Cl)c(Cl)c1)=NNC(N)=S	/	/	/	/	5	/	/
SMILES	PAFAH1B3 FP inh	pPAFAH FP inh	NR3A LBD binder	PAFAH2 FP inh	UCH37 inh	PAFAH1B2 inh	pPAFAH FP conf
CCOc1ccc(NS(=O)(=O)c2ccc(C(=O)NCC(c3ccc(OC)cc3)N3CCOCC3)cc2)cc1 (centres undefined)	-1	50*	-4	4	1	3	59*
Oc1c(Cl)cc(Cl)cc1/C=C/c1ccc2cccc(O)c2n1	11	51*	25*	14	2	1	49*
O=C(CCCSc1ccccc1)Nc1nc(-c2ccco2)c(-c2ccco2)s1	3	56*	7	6	-36	-2	23
COc1ccccc1NC(=O)c1cc2cc(Br)ccc2cc1O	29*	42*	32*	0	-13	14	45*
CC(=O)Nc1ccc(-c2cc(-c3ccc(NC(C)=O)cc3)nc(-c3ccc(NC(C)=O)cc3)n2)cc1	-30	-21	5	-30	-183	-18	/
Oc1ccc(/C=N/Nc2ccc(Cl)nn2)c(O)c1O	16	57*	22*	29	/	1	12
CCC(CC)C(=O)NCCN1CCN(C(=O)C(CC)CC)CC1	4	7	0	0	1	0	/
O=C1NCCCC1C(=O)NN=Cc1ccccc1 (centres undefined)	/	/	/	/	4	/	/
O=C(O)c1ccc(N/N=C/c2ccc(-c3ccccc3Cl)o2)cc1	8	45*	-5	7	/	2	16
O=C(NCc1cccnc1)c1ccc(-c2ccccc2[N+](=O)[O-])o1	11	56*	-3	-7	2	-5	3
CN1CCN(CCC(=O)NN=Cc2ccccn2)CC1	/	/	/	/	2	/	/
CN1CCc2c(sc(N=Cc3c[nH]c4ccccc34)c2C#N)C1	/	/	/	/	-7	/	/

Screens (PubChem BioAssay)
